Experimental data from different studies.
Lines come from different studies, so protocols differ.
Target: Ephrin type-B receptor 4 (EPHB4, Homo sapiens, UniProt P54760)
Residues used in one study (P54760 16-987): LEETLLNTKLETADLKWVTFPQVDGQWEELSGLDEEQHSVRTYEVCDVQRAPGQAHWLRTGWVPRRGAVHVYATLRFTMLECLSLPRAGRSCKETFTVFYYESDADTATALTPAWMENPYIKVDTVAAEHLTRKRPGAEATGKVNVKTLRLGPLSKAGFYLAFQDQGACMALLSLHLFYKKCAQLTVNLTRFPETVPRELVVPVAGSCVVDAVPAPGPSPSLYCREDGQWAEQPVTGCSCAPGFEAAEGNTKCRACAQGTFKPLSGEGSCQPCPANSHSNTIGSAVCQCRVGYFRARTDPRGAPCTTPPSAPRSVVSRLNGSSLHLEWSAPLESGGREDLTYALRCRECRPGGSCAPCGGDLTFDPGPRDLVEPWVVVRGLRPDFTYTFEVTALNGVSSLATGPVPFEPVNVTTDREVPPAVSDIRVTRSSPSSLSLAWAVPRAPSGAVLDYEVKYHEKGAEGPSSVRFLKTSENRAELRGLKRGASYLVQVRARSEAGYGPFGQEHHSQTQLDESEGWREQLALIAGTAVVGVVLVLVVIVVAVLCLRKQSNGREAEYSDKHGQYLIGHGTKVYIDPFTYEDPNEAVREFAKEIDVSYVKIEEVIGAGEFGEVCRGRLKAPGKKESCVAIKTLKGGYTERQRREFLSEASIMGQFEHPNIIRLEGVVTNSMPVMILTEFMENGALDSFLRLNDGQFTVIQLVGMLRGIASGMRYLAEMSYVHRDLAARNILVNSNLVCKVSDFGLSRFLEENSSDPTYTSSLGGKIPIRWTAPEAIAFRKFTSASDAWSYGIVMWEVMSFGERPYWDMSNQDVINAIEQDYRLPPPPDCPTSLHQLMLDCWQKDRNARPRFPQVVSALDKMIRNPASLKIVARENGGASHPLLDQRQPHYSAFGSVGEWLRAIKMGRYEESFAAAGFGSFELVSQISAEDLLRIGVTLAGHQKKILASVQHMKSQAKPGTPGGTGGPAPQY

Cc1noc([C@H]2C[C@@H](c3ccc(C(F)(F)F)cc3)CN(C(=O)N3CCS(=O)(=O)C3)C2)n1
remaining binding (cell-free assay; competition with immobilised ligand; 1 µM): 100%

CC1CCCN1c1nccc(-c2cnn3ncccc23)n1 (stereo not drawn)
remaining binding (binding; 1 µM): 100%

C[C@@H](c1ccc(-n2cnc3c(N)ncnc32)cc1)N1CCc2nn(C)c(Cc3ccccc3)c2C1=O
remaining binding (binding; competition with immobilised ligand; 0.1 µM): 95%

O=C(O)[C@@H]1[C@@H](Cn2nnc3ccccc3c2=O)CC[C@H]1C(=O)c1ccc(OCCC2CCOCC2)cc1
remaining binding (cell-free assay; competition with immobilised ligand; 1 µM): 100%

COc1ncc2cc3ccccc3nc2c1C#N
remaining binding (cell-free assay; competition with immobilised ligand; 5 µM): 100%

CC1=C(C#N)C(c2ccc3c(c2)c(NC(=O)c2ccccc2C)nn3C)C(C#N)=C(C)N1
remaining binding (cell-free assay; competition with immobilised ligand; 1 µM): 97%

O=C(c1ccc(Nc2nccc(-c3cc4ccccc4s3)n2)cc1)N1CCC(N2CCCC2)CC1
remaining binding (binding; competition with immobilised ligand; 1 µM): 87%

CN(C)C(=O)Cn1cc(-c2nc(C3(c4ccc(-c5cnc(N)nc5)cc4)CC3)no2)cn1
remaining binding (cell-free assay; competition with immobilised ligand; 1 µM): 100%

C=CC(=O)N1CCC(C(=O)NCC(=O)N2CCN(c3nc(-c4cnc(N)nc4C(F)F)nc(N4CCOCC4)n3)CC2)CC1
remaining binding (binding; competition with immobilised ligand; 1 µM): 100%

Cc1cc(C)c(-n2ccn3nc(-c4cccnc4)cc23)cc1NC(=O)c1cc(C#N)cc(S(F)(F)(F)(F)F)c1
remaining binding (cell-free assay; competition with immobilised ligand; 0.1 µM): 99.6%

c1cnn2ncc(-c3ccnc(N4CCC45COC5)n3)c2c1
remaining binding (binding; 1 µM): 92%

O=C(c1ccc(Nc2ncc(Cl)c(-c3ccc(Cl)s3)n2)cc1)N1CCC(N2CCCC2)CC1
remaining binding (binding; competition with immobilised ligand; 1 µM): 67%

COc1ccnn2ncc(-c3ccnc(N(C)C)n3)c12
remaining binding (binding; 1 µM): 86%

O=C(Nc1c[nH]nc1C(=O)NC1CCNCC1)c1cc(F)cc(F)c1
remaining binding (binding; competition with immobilised ligand; 1 µM): 100%

Cc1cnn2ncc(-c3ccnc(N(C)C)n3)c2c1
remaining binding (binding; 1 µM): 94%

CCC(=O)N[C@H]1CC[C@@H](C(=O)N(C)c2ccc(-c3nc4ccccc4o3)cc2)C1
remaining binding (cell-free assay; competition with immobilised ligand; 1 µM): 73%

CN(c1nccc(-c2cnn3ncccc23)n1)C1CC1
remaining binding (binding; 1 µM): 100%

Nc1ncc2c(n1)-c1c([nH]c3ccc(C#CC4CC4)cc13)CCCC2
remaining binding (binding; competition with immobilised ligand; 1 µM): 100%

C[C@H]1CCN(c2nccc(-c3cnn4ncccc34)n2)C1
remaining binding (binding; 1 µM): 100%

O=C(NCCCN1CCOCC1)c1ccc(Nc2nccc(-c3cc4ccccc4s3)n2)cc1
remaining binding (binding; competition with immobilised ligand; 1 µM): 78%

CNC(=O)[C@@H]1CC[C@@H](n2c(-c3ccc4cnccc4c3)nc3ccc(C(=O)NCc4cccc(C(N)=O)c4)cc32)C1
remaining binding (binding; competition with immobilised ligand; 1 µM): 100%
